Test results reported in ChEMBL document CHEMBL4689842, “EUbOPEN Chemogenomics Library wave 1” (2021).
Values joined by “and” are separate entries in the source; they are usually repeats but may differ in a detail not shown here. Equal entries are not always repeated.

Test system: Fibroblast
Test: Multiplex assay against human fibroblast
Assay type: toxicity, cell-based
In short: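 Cells were classed with CellPathfinder machine-learning gating, first as Hoechst high-intensity objects or normal cells, then (normal cells) as healthy, pyknosed or fragmented nuclei, and finally (pyknosed cells) as mitotic or apoptotic. Staining of live cells at seeding used Hoechst33342, BioTracker Green Microtubule Cytoskeleton Dye, MitoTracker Red and Annexin V Alexa Fluor 680, with imaging on a CQ1 microscope at 37°C and 5% CO2 after compound addition. Tubulin, mitochondrial-mass and membrane-permeability phenotypes are per cents of healthy-nucleus cells.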

[1] = 12 h, 1 µM, compound concentration 1 uM, replicate 1
[2] = 12 h, 1 µM, compound concentration 1 uM, replicate 2
[3] = 12 h, 10 µM, compound concentration 10 uM, replicate 1
[4] = 12 h, 10 µM, compound concentration 10 uM, replicate 2
[5] = 24 h, 1 µM, compound concentration 1 uM, replicate 1
[6] = 24 h, 1 µM, compound concentration 1 uM, replicate 2
[7] = 24 h, 10 µM, compound concentration 10 uM, replicate 1
[8] = 24 h, 10 µM, compound concentration 10 uM, replicate 2
[9] = 48 h, 10 µM, compound concentration 10 uM, replicate 1
[10] = 48 h, 10 µM, compound concentration 10 uM, replicate 2

Q: Which “Population Apoptotic (%)” value [1] does the source give for Cl.O=C(c1ccc(Nc2nccc(-c3cc4ccccc4s3)n2)cc1)N1CCC(N2CCCC2)CC1 here?
A: The value was 84%.

Q: And the “Population Fragmented Nuclei (%)” value [1]?
A: Its value is 42%.

Q: What about the “Population Healthy Nuclei (%)” value [1] of the same compound?
A: Its value is 48%.

Q: And the “Population Hoechst High Intensity Objects (%)” value [1]?
A: The value was 21%.

Q: And the “Population Membrane Permeable-Phenotype (%)” value [1]?
A: Its value is 4%.

Q: And the “Population Mitochondria Different-Phenotype (%)” value [1]?
A: The value was 10%.

Q: And the “Population Mitotic Cells (%)” value [1]?
A: Its value is 15%.

Q: What about the “Population Normal (%)” value [1] of the same compound?
A: The value was 78%.

Q: And the “Population Pyknosed Nuclei (%)” value [1]?
A: The value was 9%.

Q: And the “Population Tubulin-Different-Phenotype (%)” value [1]?
A: The value was 14%.

Q: What about the “Total Cell Count” value [1] of the same compound?
A: The value was 260.

Q: And the “Population Apoptotic (%)” value [2]?
A: Its value is 55%.

Q: What about the “Population Fragmented Nuclei (%)” value [2] of the same compound?
A: The value was 53%.

Q: What about the “Population Healthy Nuclei (%)” value [2] of the same compound?
A: The value was 32%.

Q: What about the “Population Hoechst High Intensity Objects (%)” value [2] of the same compound?
A: The value was 36%.

Q: What about the “Population Membrane Permeable-Phenotype (%)” value [2] of the same compound?
A: Its value is 0%.

Q: And the “Population Mitochondria Different-Phenotype (%)” value [2]?
A: The value was 9%.

Q: And the “Population Mitotic Cells (%)” value [2]?
A: Its value is 44%.

Q: And the “Population Normal (%)” value [2]?
A: Its value is 63%.

Q: What about the “Population Pyknosed Nuclei (%)” value [2] of the same compound?
A: Its value is 13%.

Q: What about the “Total Cell Count” value [2] of the same compound?
A: Its value is 102.

Q: What about the “Population Apoptotic (%)” value [3] of the same compound?
A: The value was 73% and 44%.

Q: What about the “Population Fragmented Nuclei (%)” value [3] of the same compound?
A: Its value is 31% and 33%.

Q: And the “Population Healthy Nuclei (%)” value [3]?
A: The value was 16% and 12%.

Q: What about the “Population Hoechst High Intensity Objects (%)” value [3] of the same compound?
A: The value was 19% and 12%.

Q: What about the “Population Mitochondria Different-Phenotype (%)” value [3] of the same compound?
A: The value was 26% and 36%.

Q: And the “Population Mitotic Cells (%)” value [3]?
A: Its value is 26% and 55%.

Q: And the “Population Normal (%)” value [3]?
A: The value was 80% and 87%.

Q: And the “Population Pyknosed Nuclei (%)” value [3]?
A: The value was 52% and 53%.

Q: And the “Population Tubulin-Different-Phenotype (%)” value [3]?
A: Its value is 66% and 53%.

Q: And the “Total Cell Count” value [3]?
A: Its value is 115 and 265.

Q: And the “Population Apoptotic (%)” value [4]?
A: The value was 93% and 82%.

Q: And the “Population Fragmented Nuclei (%)” value [4]?
A: Its value is 35% and 54%.

Q: And the “Population Healthy Nuclei (%)” value [4]?
A: The value was 7% and 10%.

Q: And the “Population Hoechst High Intensity Objects (%)” value [4]?
A: The value was 21% and 38%.

Q: What about the “Population Membrane Permeable-Phenotype (%)” value [4] of the same compound?
A: Its value is 50% and 42%.

Q: And the “Population Mitochondria Different-Phenotype (%)” value [4]?
A: Its value is 100% and 57%.

Q: What about the “Population Mitotic Cells (%)” value [4] of the same compound?
A: The value was 6% and 17%.

Q: What about the “Population Normal (%)” value [4] of the same compound?
A: Its value is 78% and 61%.

Q: What about the “Population Pyknosed Nuclei (%)” value [4] of the same compound?
A: Its value is 57% and 34%.

Q: And the “Population Tubulin-Different-Phenotype (%)” value [4]?
A: The value was 100% and 57%.

Q: And the “Total Cell Count” value [4]?
A: The value was 73 and 108.

Q: What about the “Population Apoptotic (%)” value [5] of the same compound?
A: Its value is 76%.

Q: What about the “Population Fragmented Nuclei (%)” value [5] of the same compound?
A: Its value is 44%.

Q: And the “Population Healthy Nuclei (%)” value [5]?
A: Its value is 47%.

Q: What about the “Population Hoechst High Intensity Objects (%)” value [5] of the same compound?
A: The value was 23%.

Q: And the “Population Membrane Permeable-Phenotype (%)” value [5]?
A: Its value is 4%.

Q: What about the “Population Mitochondria Different-Phenotype (%)” value [5] of the same compound?
A: The value was 3%.

Q: What about the “Population Mitotic Cells (%)” value [5] of the same compound?
A: Its value is 23%.

Q: And the “Population Normal (%)” value [5]?
A: Its value is 76%.

Q: And the “Population Pyknosed Nuclei (%)” value [5]?
A: Its value is 8%.

Q: What about the “Population Tubulin-Different-Phenotype (%)” value [5] of the same compound?
A: Its value is 10%.

Q: And the “Total Cell Count” value [5]?
A: The value was 340.

Q: What about the “Population Apoptotic (%)” value [6] of the same compound?
A: The value was 0%.

Q: And the “Population Fragmented Nuclei (%)” value [6]?
A: Its value is 60%.

Q: What about the “Population Healthy Nuclei (%)” value [6] of the same compound?
A: Its value is 34%.

Q: And the “Population Hoechst High Intensity Objects (%)” value [6]?
A: Its value is 32%.

Q: And the “Population Membrane Permeable-Phenotype (%)” value [6]?
A: The value was 8%.

Q: What about the “Population Mitochondria Different-Phenotype (%)” value [6] of the same compound?
A: The value was 20%.

Q: And the “Population Mitotic Cells (%)” value [6]?
A: Its value is 100%.

Q: What about the “Population Normal (%)” value [6] of the same compound?
A: Its value is 67%.

Q: And the “Population Pyknosed Nuclei (%)” value [6]?
A: The value was 5%.

Q: What about the “Population Tubulin-Different-Phenotype (%)” value [6] of the same compound?
A: Its value is 32%.

Q: What about the “Total Cell Count” value [6] of the same compound?
A: Its value is 108.

Q: What about the “Population Apoptotic (%)” value [7] of the same compound?
A: Its value is 71%.

Q: And the “Population Fragmented Nuclei (%)” value [7]?
A: Its value is 43% and 48%.

Q: And the “Population Hoechst High Intensity Objects (%)” value [7]?
A: The value was 16% and 20%.

Q: What about the “Population Membrane Permeable-Phenotype (%)” value [7] of the same compound?
A: Its value is 33% and 14%.

Q: And the “Population Mitochondria Different-Phenotype (%)” value [7]?
A: Its value is 22% and 14%.

Q: And the “Population Mitotic Cells (%)” value [7]?
A: The value was 28%.

Q: And the “Population Normal (%)” value [7]?
A: Its value is 83% and 79%.

Q: And the “Population Pyknosed Nuclei (%)” value [7]?
A: Its value is 46% and 48%.

Q: And the “Population Tubulin-Different-Phenotype (%)” value [7]?
A: The value was 66% and 71%.

Q: What about the “Total Cell Count” value [7] of the same compound?
A: The value was 112 and 297.

Q: And the “Population Apoptotic (%)” value [8]?
A: The value was 88% and 100%.

Q: And the “Population Fragmented Nuclei (%)” value [8]?
A: Its value is 66% and 26%.

Q: What about the “Population Hoechst High Intensity Objects (%)” value [8] of the same compound?
A: The value was 45% and 31%.

Q: And the “Population Membrane Permeable-Phenotype (%)” value [8]?
A: The value was 50% and 100%.

Q: What about the “Population Mitotic Cells (%)” value [8] of the same compound?
A: Its value is 11% and 0%.

Q: And the “Population Normal (%)” value [8]?
A: The value was 54% and 68%.

Q: What about the “Population Pyknosed Nuclei (%)” value [8] of the same compound?
A: Its value is 29% and 58%.

Q: What about the “Population Tubulin-Different-Phenotype (%)” value [8] of the same compound?
A: Its value is 50% and 87%.

Q: What about the “Total Cell Count” value [8] of the same compound?
A: The value was 105 and 76.

Q: What about the “Population Apoptotic (%)” value [9] of the same compound?
A: Its value is 91%.

Q: What about the “Population Fragmented Nuclei (%)” value [9] of the same compound?
A: Its value is 55%.

Q: What about the “Population Healthy Nuclei (%)” value [9] of the same compound?
A: Its value is 24%.

Q: And the “Population Hoechst High Intensity Objects (%)” value [9]?
A: Its value is 49%.

Q: And the “Population Membrane Permeable-Phenotype (%)” value [9]?
A: Its value is 33%.

Q: What about the “Population Mitochondria Different-Phenotype (%)” value [9] of the same compound?
A: The value was 33%.

Q: And the “Population Mitotic Cells (%)” value [9]?
A: Its value is 8%.

Q: What about the “Population Normal (%)” value [9] of the same compound?
A: Its value is 50%.

Q: And the “Population Pyknosed Nuclei (%)” value [9]?
A: The value was 19%.

Q: And the “Population Tubulin-Different-Phenotype (%)” value [9]?
A: Its value is 66%.

Q: What about the “Total Cell Count” value [9] of the same compound?
A: The value was 120.

Q: What about the “Population Apoptotic (%)” value [10] of the same compound?
A: The value was 50%.

Q: And the “Population Fragmented Nuclei (%)” value [10]?
A: Its value is 78%.

Q: What about the “Population Healthy Nuclei (%)” value [10] of the same compound?
A: The value was 17%.

Q: What about the “Population Hoechst High Intensity Objects (%)” value [10] of the same compound?
A: Its value is 50%.

Q: What about the “Population Membrane Permeable-Phenotype (%)” value [10] of the same compound?
A: The value was 62%.

Q: What about the “Population Mitochondria Different-Phenotype (%)” value [10] of the same compound?
A: Its value is 12%.

Q: What about the “Population Mitotic Cells (%)” value [10] of the same compound?
A: The value was 50%.

Q: What about the “Population Normal (%)” value [10] of the same compound?
A: The value was 49%.

Q: And the “Population Pyknosed Nuclei (%)” value [10]?
A: Its value is 4%.

Q: What about the “Population Tubulin-Different-Phenotype (%)” value [10] of the same compound?
A: Its value is 62%.

Q: What about the “Total Cell Count” value [10] of the same compound?
A: Its value is 93.
